Results taken from ChEMBL document CHEMBL1177874, “Synthesis and in vitro anticancer screening of some novel 4-[2-amino-3-cyano-4-substituted-5,6,7,8-tetrahydroquinolin-1-(4H)-yl]benzenesulfonamides” (Eur J Med Chem, 2010).

Columns and labels:
[1] = Cytotoxicity against mouse EAC cells assessed as non-viable cells at 10 ug/ml after 2 hrs by trypan blue exclusion assay; format: functional, Ehrlich
In short: (§1)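 EAC cells drawn aseptically by needle aspiration of ascitic fluid from previously inoculated mice; suspension at 2.5 × 10^6 cells per ml. Test agents dissolved in DMSO (1 ml) at 100, 50, 25 and 10 µg, then diluted into the cell suspension. Incubation 2 h at 37 °C. Non-viable cell percentage counted by trypan blue exclusion. IC50 taken from the survival ratio versus concentration curve.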

[2] = Cytotoxicity against mouse EAC cells after 2 hrs by trypan blue exclusion assay; format: functional, cell-based; conditions: Ehrlich; in short: as §1
[3] = Cytotoxicity against mouse EAC cells assessed as non-viable cells at 25 ug/ml after 2 hrs by trypan blue exclusion assay; format: functional, Ehrlich; in short: as §1
[4] = Cytotoxicity against mouse EAC cells assessed as non-viable cells at 100 ug/ml after 2 hrs by trypan blue exclusion assay; format: functional, Ehrlich; in short: as §1
[5] = Cytotoxicity against mouse EAC cells assessed as non-viable cells at 50 ug/ml after 2 hrs by trypan blue exclusion assay; format: functional, Ehrlich; in short: as §1

| SMILES | Activity [1] [%] | IC50 [2] | Activity [3] [%] | Activity [4] [%] | Activity [5] [%] |
| --- | --- | --- | --- | --- | --- |
| N#CC1=C(N)N(c2ccc(S(N)(=O)=O)cc2)C2=C(CCCC2)C1c1ccccc1 (stereo not given) | 5 | > 100 µg/mL | 10 | 30 | 20 |
| N#CC1=C(N)N(c2ccc(S(N)(=O)=O)cc2)C2=C(CCCC2)C1c1ccc(Cl)c(Cl)c1 (stereo not given) | 1 | 100 µg/mL | 40 | 50 | 50 |
| Cc1ccc(C2C(C#N)=C(N)N(c3ccc(S(N)(=O)=O)cc3)C3=C2CCCC3)cc1 (stereo not given) | 20 | 85.7 µM | 30 | 90 | 80 |
| N#CC1=C(N)N(c2ccc(S(N)(=O)=O)cc2)C2=C(CCCC2)C1c1ccccc1O (stereo not given) | 10 | 118 µM | 40 | 100 | 50 |
| N#CC1=C(N)N(c2ccc(S(N)(=O)=O)cc2)C2=C(CCCC2)C1c1ccc(O)cc1 (stereo not given) | 20 | 82.9 µM | 42 | 100 | 60 |
| N#CC1=C(N)N(c2ccc(S(N)(=O)=O)cc2)C2=C(CCCC2)C1c1cccc([N+](=O)[O-])c1 (stereo not given) | 0 | > 100 µg/mL | 1 | 12 | 2 |
| N#CC1=C(N)N(c2ccc(S(N)(=O)=O)cc2)C2=C(CCCC2)C1c1ccc([N+](=O)[O-])cc1 (stereo not given) | 0 | > 100 µg/mL | 5 | 20 | 10 |
| N#CC1=C(N)N(c2ccc(S(N)(=O)=O)cc2)C2=C(CCCC2)C1c1ccccc1Cl (stereo not given) | 0 | > 100 µg/mL | 0 | 10 | 5 |
| N#CC1=C(N)N(c2ccc(S(N)(=O)=O)cc2)C2=C(CCCC2)C1c1ccc(Cl)cc1Cl (stereo not given) | 0 | 105 µM | 50 | 70 | 50 |
| N#CC1=C(N)N(c2ccc(S(N)(=O)=O)cc2)C2=C(CCCC2)C1c1c(O)ccc2ccccc12 (stereo not given) | 10 | 100 µg/mL | 5 | 50 | 20 |
| COc1ccc2ccccc2c1C1C(C#N)=C(N)N(c2ccc(S(N)(=O)=O)cc2)C2=C1CCCC2 (stereo not given) | 5 | 100 µg/mL | 10 | 50 | 10 |
| COc1ccc(C2C(C#N)=C(N)N(c3ccc(S(N)(=O)=O)cc3)C3=C2CCCC3)c2ccccc12 (stereo not given) | 0 | > 100 µg/mL | 5 | 20 | 10 |
| N#CC1=C(N)N(c2ccc(S(N)(=O)=O)cc2)C2=C(CCCC2)C1/C=C/c1ccccc1 (stereo not given) | 50 | 23.1 µM | 70 | 70 | 90 |
| COc1ccccc1C1C(C#N)=C(N)N(c2ccc(S(N)(=O)=O)cc2)C2=C1CCCC2 (stereo not given) | 30 | 115 µM | 40 | 100 | 50 |
| COc1cc(C2C(C#N)=C(N)N(c3ccc(S(N)(=O)=O)cc3)C3=C2CCCC3)ccc1O (stereo not given) | 0 | 100 µg/mL | 2 | 50 | 30 |
| CCOc1cc(C2C(C#N)=C(N)N(c3ccc(S(N)(=O)=O)cc3)C3=C2CCCC3)ccc1OC (stereo not given) | 0 | > 100 µg/mL | 5 | 10 | 5 |
| COc1cc(OC)c(C2C(C#N)=C(N)N(c3ccc(S(N)(=O)=O)cc3)C3=C2CCCC3)cc1OC (stereo not given) | 0 | 101 µM | 0 | 100 | 50 |
| N#CC1=C(N)N(c2ccc(S(N)(=O)=O)cc2)C2=C(CCCC2)C1c1cccs1 (stereo not given) | 0 | > 100 µg/mL | 5 | 20 | 10 |
| Cc1ccc(C2C(C#N)=C(N)N(c3ccc(S(N)(=O)=O)cc3)C3=C2CCCC3)o1 (stereo not given) | 0 | > 100 µg/mL | 10 | 30 | 10 |
| COc1ccc(C2C(C#N)=C(N)N(c3ccc(S(N)(=O)=O)cc3)C3=C2CCCC3)cc1 (stereo not given) | 50 | 22.9 µM | 90 | 100 | 100 |
| N#CC1=C(N)N(c2ccc(S(N)(=O)=O)cc2)C2=C(CCCC2)[C@@H]1c1ccc2c(c1)OCO2 | 100 | < 22.2 µM | 100 | 100 | 100 |
| COc1cccc2c1C(=O)c1c(O)c3c(c(O)c1C2=O)C[C@@](O)(C(=O)CO)C[C@@H]3O[C@H]1C[C@H](N)[C@H](O)[C@H](C)O1 [DOXORUBICIN] | 17 | 69.9 µM | 25 | 100 | 70 |
